From ChEMBL document CHEMBL1123266, “Antibacterial activity of phosphono dipeptides related to alafosfalin” (J Med Chem, 1986) come the findings set out here.

For assay [1], the system named is Staphylococcus aureus. Briefly: Minimum inhibitory concentration (MIC) to control the growth of Staphylococcus aureus strain PCM 2054. The format is functional. Summed up:
(§1)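 Doubling dilutions of compound were made in a defined liquid peptide medium free of peptide-mimetic antagonists, final 0.065–512 μg/mL. The inoculum was an overnight 37 °C culture diluted to about 4 × 10^6 cfu/mL, incubated overnight at 37 °C. Non-turbid samples were subcultured (0.1 mL) onto solid peptide-medium agar and incubated overnight at 37 °C to assign MIC.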

Assay [2] relates to Enterococcus faecalis. Briefly: Minimum inhibitory concentration (MIC) to control the growth of Streptococcus faecalis strain PCM 896. Type of assay: functional. Summed up: as §1
Assay [3] relates to Escherichia coli. Briefly: Concentration (IC50) to inhibit the growth of Escherichia coli. The format is functional, organism-based. Summed up: (§2)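 Broth dilution in a defined liquid peptide medium lacking antagonists of small peptide mimetics. Inocula were overnight cultures grown in this medium at 37 °C and diluted to about 4 × 10^6 cfu/mL. Compound was tested as a doubling dilution series, final 0.065–512 μg/mL, incubated overnight at 37 °C. Turbidity was read, and IC50 is the concentration reducing 24-h growth to 50% of control.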

Assay [4] relates to Enterococcus faecalis. Nature of the assay: Concentration (IC50) to inhibit the growth of Streptococcus faecalis. The format is functional, organism-based. Summed up:
as §2

Assay [5] concerns Escherichia coli. Nature of the assay: Minimum inhibitory concentration (MIC) to control the growth of Escherichia coli strain PCM 2057. The format is functional. Summed up:
as §1

Assay [6] deals with Klebsiella aerogenes. Nature of the assay: Minimum inhibitory concentration (MIC) to control the growth of Klebsiella aerogenes strain PCM 2063. Type of assay: functional. The gist of the method:
as §1

Assay [7] has as its system Staphylococcus aureus. Briefly: Concentration (IC50) to inhibit the growth of Staphylococcus aureus. Type of assay: functional, organism-based. The gist of the method: as §2
For assay [8], the system named is Bacillus subtilis. Briefly: Concentration (IC50) to inhibit the growth of Bacillus subtilis. The format is functional, organism-based. Summed up: as §2
Assay [9] has as its system Bacillus subtilis. Nature of the assay: Minimum inhibitory concentration (MIC) to control the growth of Bacillus subtilis strain PCM 1949. Type of assay: functional. Summed up:
as §1

The subject of assay [10] is Serratia marcescens. Nature of the assay: Minimum inhibitory concentration (MIC) to control the growth of Serratia marcescens strain PCM 549. The format is functional. The gist of the method: as §1
For assay [11], the system named is Serratia marcescens. Briefly: Concentration (IC50) to inhibit the growth of Serratia marcescens. Type of assay: functional, organism-based. Summed up: as §2
Assay [12] relates to Klebsiella aerogenes. Nature of the assay: Concentration (IC50) to inhibit the growth of Klebsiella aerogenes. The format is functional, organism-based. The gist of the method: as §2

≈ marks a conversion by molar mass, not a printed value.

Turning to `COc1ccc(CC(NC(=O)C(N)CC(C)C)P(=O)(O)O)cc1OC` (configuration not stated), the MIC in the assay on Staphylococcus aureus [1], with Enterococcus faecalis [2], with Escherichia coli [5], in the assay with Klebsiella aerogenes [6], against Bacillus subtilis [9] and with Serratia marcescens [10] was above 512 µg/mL in each case. Also, the IC50 with Escherichia coli [3], in the assay on Enterococcus faecalis [4], in the assay with Staphylococcus aureus [7], with Bacillus subtilis [8], with Serratia marcescens [11] and with Klebsiella aerogenes [12] was above 512 µg/mL each time.

As for `COc1ccc(CC(NC(=O)C(C)N)P(=O)(O)O)cc1OC` (configuration not stated), the MIC against Staphylococcus aureus [1], with Enterococcus faecalis [2], in the assay with Escherichia coli [5], against Klebsiella aerogenes [6], against Bacillus subtilis [9] and against Serratia marcescens [10] was above 512 µg/mL throughout. Also, the IC50 in the assay with Escherichia coli [3], in the assay on Enterococcus faecalis [4], in the assay on Staphylococcus aureus [7], in the assay on Bacillus subtilis [8], with Serratia marcescens [11] and in the assay with Klebsiella aerogenes [12] was above 512 µg/mL in each case.

Take `CC(C)CC(N)C(=O)NC1(P(=O)(O)O)CCCCC1` (configuration not stated): the MIC with Staphylococcus aureus [1], against Enterococcus faecalis [2], against Escherichia coli [5], with Klebsiella aerogenes [6], with Bacillus subtilis [9] and in the assay with Serratia marcescens [10] was above 512 µg/mL each time. For the same molecule, the IC50 in the assay with Escherichia coli [3] is above 512 µg/mL; with Enterococcus faecalis [4], above 512 µg/mL; with Staphylococcus aureus [7] it was 0.065 µg/mL (≈ 0.222 µM); in the assay on Bacillus subtilis [8], 5.6 µg/mL (≈ 19.2 µM); in the assay with Serratia marcescens [11] it was above 512 µg/mL; with Klebsiella aerogenes [12] it was above 512 µg/mL.

For the molecule `CC(N)C(=O)NC(C1CCCC1)P(=O)(O)O` (configuration not stated), the MIC in the assay on Staphylococcus aureus [1], in the assay on Enterococcus faecalis [2], with Escherichia coli [5], in the assay on Klebsiella aerogenes [6], with Bacillus subtilis [9] and in the assay on Serratia marcescens [10] was above 512 µg/mL in each case. Besides, the IC50 in the assay on Escherichia coli [3] was above 512 µg/mL; in the assay with Enterococcus faecalis [4] it was 16 µg/mL (≈ 63.9 µM); with Staphylococcus aureus [7], 512 µg/mL (≈ 2050 µM); in the assay on Bacillus subtilis [8], above 512 µg/mL; in the assay with Serratia marcescens [11], above 512 µg/mL; in the assay on Klebsiella aerogenes [12], above 512 µg/mL.

With `CC(C)CC(N)C(=O)NC(C)(C)P(=O)(O)O` (configuration not stated), the MIC with Staphylococcus aureus [1] was 256 µg/mL (≈ 1010 µM); with Enterococcus faecalis [2], 8 µg/mL (≈ 31.7 µM); in the assay with Escherichia coli [5], 64 µg/mL (≈ 254 µM); against Klebsiella aerogenes [6], 256 µg/mL (≈ 1010 µM); against Bacillus subtilis [9], 256 µg/mL (≈ 1010 µM); in the assay with Serratia marcescens [10], above 512 µg/mL. Besides, the IC50 in the assay on Escherichia coli [3] turned out to be 35 µg/mL (≈ 139 µM); with Enterococcus faecalis [4], 4.4 µg/mL (≈ 17.4 µM); in the assay on Staphylococcus aureus [7], 48 µg/mL (≈ 190 µM); with Bacillus subtilis [8], 45 µg/mL (≈ 178 µM); with Serratia marcescens [11] it was 384 µg/mL (≈ 1520 µM); in the assay with Klebsiella aerogenes [12], 4.4 µg/mL (≈ 17.4 µM).

Take `CC(N)C(=O)NC(C)(C)P(=O)(O)O` (configuration not stated): the MIC against Staphylococcus aureus [1] is 256 µg/mL (≈ 1220 µM); against Enterococcus faecalis [2], 8 µg/mL (≈ 38.1 µM); in the assay on Escherichia coli [5], 64 µg/mL (≈ 305 µM); in the assay on Klebsiella aerogenes [6], 256 µg/mL (≈ 1220 µM); with Serratia marcescens [10], above 512 µg/mL. Also, the IC50 was 5.6 µg/mL (≈ 26.6 µM) in the assay with Escherichia coli [3]; 19 µg/mL (≈ 90.4 µM) in the assay with Enterococcus faecalis [4]; 282 µg/mL (≈ 1340 µM) in the assay on Staphylococcus aureus [7]; 16 µg/mL (≈ 76.1 µM) in the assay on Bacillus subtilis [8]; 48 µg/mL (≈ 228 µM) in the assay with Serratia marcescens [11]; 512 µg/mL (≈ 2440 µM) with Klebsiella aerogenes [12].

Regarding `CC(N)C(=O)NC(C(C)(C)C)P(=O)(O)O` (configuration not stated), the MIC in the assay on Staphylococcus aureus [1], with Enterococcus faecalis [2], in the assay with Escherichia coli [5], in the assay with Klebsiella aerogenes [6], in the assay on Bacillus subtilis [9] and in the assay with Serratia marcescens [10] was above 512 µg/mL throughout. Besides, the concentration for half-maximal inhibition (IC50) with Escherichia coli [3], with Enterococcus faecalis [4], in the assay on Staphylococcus aureus [7], in the assay with Bacillus subtilis [8], in the assay on Serratia marcescens [11] and in the assay with Klebsiella aerogenes [12] was above 512 µg/mL each time.

Turning to `CC(C)CC(N)C(=O)NC(CC(C)C)P(=O)(O)O` (configuration not stated), the MIC against Staphylococcus aureus [1] was 512 µg/mL (≈ 1830 µM); in the assay on Enterococcus faecalis [2] it was above 512 µg/mL; with Escherichia coli [5], above 512 µg/mL; with Klebsiella aerogenes [6], above 512 µg/mL; in the assay on Bacillus subtilis [9], above 512 µg/mL; in the assay with Serratia marcescens [10] it was above 512 µg/mL. Further, the IC50 in the assay with Escherichia coli [3] was 307 µg/mL (≈ 1100 µM); in the assay on Enterococcus faecalis [4], above 512 µg/mL; in the assay with Staphylococcus aureus [7] it was 104 µg/mL (≈ 371 µM); with Bacillus subtilis [8] it was 32 µg/mL (≈ 114 µM); with Serratia marcescens [11], 64 µg/mL (≈ 228 µM); in the assay with Klebsiella aerogenes [12] it was above 512 µg/mL.

Turning to `CC(C)CC(N)C(=O)NC(C1CCCC1)P(=O)(O)O` (configuration not stated), the MIC against Staphylococcus aureus [1] was above 512 µg/mL; against Enterococcus faecalis [2], above 512 µg/mL; with Escherichia coli [5], above 512 µg/mL; in the assay on Klebsiella aerogenes [6], above 512 µg/mL; against Bacillus subtilis [9] it was above 512 µg/mL; with Serratia marcescens [10] it was 128 µg/mL (≈ 438 µM). Moreover, the IC50 with Escherichia coli [3] was above 512 µg/mL; in the assay with Enterococcus faecalis [4], above 512 µg/mL; in the assay with Staphylococcus aureus [7], 6 µg/mL (≈ 20.5 µM); in the assay on Bacillus subtilis [8] it was 435 µg/mL (≈ 1490 µM); in the assay on Serratia marcescens [11] it was 64 µg/mL (≈ 219 µM); with Klebsiella aerogenes [12] it was above 512 µg/mL.
